{"source": "paper PMC2386536", "about": "(The Journal of Endocrinology, 2008)", "key": {"[1]": {"assay": "mean arterial blood pressure and heart rate during ischaemia–reperfusion", "format": "in vivo, rat", "conditions": "data not shown", "procedure,_shortened": "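They were then dosed with test compound or vehicle for 5 days, with the last dose 2–3 h before surgery. Under pentobarbitone anaesthesia (60 mg/kg i.p.), MABP was recorded via a carotid artery cannula. The protocol was 20-min stabilisation, 45-min LCA occlusion, then 2-h reperfusion.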"}, "[2]": {"system": "ischaemia–reperfusion injury in the rat", "assay": "EPR free radical production from hearts after in vivo ischaemia–reperfusion", "conditions": "CP-H spin trap", "procedure,_shortened": "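Hearts were excised after in vivo ischaemia–reperfusion (45 min/2 h) and perfused retrogradely with warmed, gassed Krebs–Henseleit. With the LCA snare re-tied, 10 μl of 10−1 M CP-H spin trap was injected above the heart and 500 μl perfusate (drops 6–11) collected, four times per heart and averaged. This was repeated with the snare released, then with 500 U SOD. Samples were incubated at 37 °C for 20 min and read by EPR.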"}, "[3]": {"system": "ischaemia and reperfusion in the rabbit", "conditions": "in vivo; cited from earlier work"}}, "data": [{"smiles": "C[C@]12CC[C@@H]3c4ccc(O)cc4CC[C@H]3[C@@H]1CC[C@@H]2O", "note": "[17βE2, 17β-oestradiol]", "values": [{"measurement": "effect on MABP pattern and MABP at end of ischaemia or reperfusion", "setting": "[1]", "result": "did not have a significant effect"}, {"measurement": "free radical production from the AAR compared with placebo/vehicle", "setting": "[2]", "result": "Significantly fewer free radicals"}]}, {"smiles": "CCCc1c(-c2ccc(O)cc2)nn(-c2ccc(O)cc2)c1-c1ccc(O)cc1", "note": "[PPT, 4,4,4-4 propyl-(1H)-pyrazole 1,3,5-triyltrisphenol]", "values": [{"measurement": "cardioprotection / infarct size", "setting": "[3]", "result": "reduced infarct size"}]}]}
